Most compounds without a hit are left out; they make up all but 1.2% or so of the library.
ARNT-TACC3 inh – disrupts binding between human ARNT and TACC3; AlphaScreen His-ARNT PAS-B/GST-TACC3 binding, luminescence; TACC3 fragment carries E629A point mutation; inhibition, % at 9.99 µM; 390,000 compounds, 0.66% hits; Q9Y6A5;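 active = mean inhibition of replicates at least 50% and at least half of replicates each reaching 50%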;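 note: 0% = complete ARNT plus TACC3 wells and 100% = ARNT alone without TACC3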
CAL PDZ FP-1 – human CAL PDZ-peptide interaction inhibition; 330,000 compounds, 0.02% hits; AID 504414; Q9HD26; inhibition, % at 20 µM; purified CAL PDZ, TMR-peptide fluorescence polarization, 1 h;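 active = highest replicate inhibition of at least 40%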;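 note: plate controls were DMSO neutral control wells for no effect and unlabeled competitor peptide control wells for full effect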
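Material: tagged CAL PDZ domain; buffer or medium: 25 mM sodium phosphate pH 7.4, 150 mM NaCl, TCEP, IgG, Thesit; compound dosing: single point, 20 µM; schedule: 1 h incubation at room temperature before polarization reading; measured by: FP readout, S and P plane fluorescence; read-out basis: percent inhibition from loss of millipolarization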
CAL PDZ FP-2 – CAL PDZ (human) peptide binding inhibition; Q9HD26; 300,000 compounds, 0.92% hits; purified CAL PDZ, TMR-peptide fluorescence polarization, 1 h; inhibition, % at 24.9 µM; AID 602252;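 active = mean inhibition of at least 30% with at least half of replicates also reaching 30%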;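 note: 0% = DMSO neutral control and 100% = excess unlabeled competitor peptide PRC23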
The depositor's hits bear a star; x = no result shown; + = active, no number.

SMILES	ARNT-TACC3 inh	CAL PDZ FP-1	CAL PDZ FP-2
Cn1c(CNC(=O)CNC(=O)c2ccc(C(C)(C)C)cc2)cc(=O)n(C)c1=O	0	-1	x
CO[C@@H]1CN(C)C(=O)c2cc(NS(=O)(=O)Cc3ccccc3)ccc2OC[C@@H](C)N(Cc2cccnc2)C[C@H]1C	28	x	x
NC(=S)NN=C1CCC2(CCCCC2)CC1	x	0	x
O=C1CCCc2c1[nH]c1ccccc21	4	x	-3
COC(=O)c1c(N2C(=O)[C@H]3[C@@H](C2=O)[C@]2(C(=O)Nc4c2ccc(C)c4C)N2CCC[C@@H]32)sc(C)c1C	0	-1	1
C[C@H]1CN([C@@H](C)CO)C(=O)c2cc(NC(=O)Cc3ccccc3)ccc2O[C@@H]1CN(C)Cc1ccc(C(=O)O)cc1	-2	x	x
COc1ccc(CN2CCNC(=O)C2CC(=O)NC2CCCCCCC2)cc1OC (stereo not drawn)	2	0	55*
COC(=O)[C@@H]1[C@@H](CO)[C@@H]2Cn3c(ccc(-c4cccc(F)c4)c3=O)[C@@H]2N1Cc1ccccn1	-1	x	x
Cc1ccc(S(=O)(=O)N2CCOCC2)cc1C(=O)Nc1nc(-c2cccnc2)cs1	4	-2	1
O=C1CS/C(=N/N=C/c2ccccc2)N1c1ccc(O)cc1	3	x	79*
COc1ccc(/C=C(\NC(=O)c2ccc(C)cc2)C(=O)NCCCn2ccnc2)cc1OC	54*	-1	-3
CC(C)(C)c1ccc(/C=N/N2CCN(c3ccccn3)CC2)cc1	7	-1	53*
CCc1noc(C)c1C(=O)N1CCCC(CCC(=O)NCc2ccc(F)c(F)c2)C1 (stereo not drawn)	11	22	71*
CC(C)Oc1cccc(C(=O)C2CCCN(C(=O)CCn3cnnn3)C2)c1 (stereo not drawn)	1	-1	77*
COc1ccccc1-c1ccc([C@@H]2[C@@H](C#N)N(C(=O)C3CCC3)[C@@H]2CO)cc1	9	x	x
C=CCNC(=S)N/N=C(\C)c1ccccn1	59*	0	-3
CCCNC(=O)N1[C@H](CO)[C@@H]2c3ccccc3N(C(=O)CC)C[C@@H]21	3	x	x
CNC(=O)C[C@@H]1CC[C@H]2[C@H](COc3ccc(NC(=O)Nc4ccc(F)cc4)cc3C(=O)N2C)O1	14	x	x
CC(C)c1ccc(CN2C(=O)c3ccccc3S2(=O)=O)cc1	21	-1	-1
Cc1ccccc1-c1ccc2c(c1)O[C@@H](CN(C)Cc1ccncc1)[C@H](C)CN([C@@H](C)CO)S2(=O)=O	19	x	x
C[C@H](CO)N1C[C@H](C)[C@@H](CN(C)Cc2ccccn2)Oc2cc(C3=CCCC3)ccc2S1(=O)=O	0	x	x
O=S(=O)(c1cccc(-c2n[nH]c(=S)n2-c2ccccc2Cl)c1)N1CCOCC1	3	-1	7
O=C(CN1CCOCC1)NCC[C@H]1CC[C@@H](NC(=O)c2ccccc2F)[C@@H](CO)O1	9	x	x
O=C(N/N=C/C=C/c1ccccc1)c1ccccn1	27	-1	-1
COC(=O)CNC(=O)CCC(=O)N1CCN(C(c2ccccc2)c2ccccc2)CC1	0	0	-3
SMILES	ARNT-TACC3 inh	CAL PDZ FP-1	CAL PDZ FP-2
Cc1ccc(NCc2ccccc2O)cc1	-8	-1	x
O=[N+]([O-])C(=C1Nc2ccccc2N1)/C(Cl)=C(/Cl)Br	61*	-3	0
Cc1ccc(NC(=O)C2CCN(C(=O)[C@@H]3Cc4ccccc4CN3)CC2)cc1	0	0	7
COc1cccc(CNC(=O)C(C)n2ccc3cc(S(=O)(=O)N4CCCC4)ccc32)c1 (stereo not drawn)	-3	-1	42*
O=C(N[C@H]1CC[C@H](CC(=O)N2CCN(c3ccccc3)CC2)O[C@@H]1CO)c1ccncc1	-5	x	x
O=C(N/N=C/C=C\c1ccco1)c1ccccn1	68*	0	-3
COc1cccc(CNc2nc3ccccc3n2C)c1O	-2	18	44*
COc1ccc(S(=O)(=O)N(C)C[C@@H]2Oc3ccc(N(C)C)cc3C(=O)N([C@H](C)CO)C[C@@H]2C)cc1	-3	x	x
O=C(N/N=C/c1cccc2cccnc12)c1ccccc1O	72*	-2	-4
COc1ccc(NC(=O)COC(=O)C2CC(=O)N(Cc3ccc(C)cc3)C2)cc1 (stereo not drawn)	1	-3	1
O=C(NCCCn1ccnc1)C(=O)NCC1OCCCN1S(=O)(=O)c1ccc(F)cc1 (stereo not drawn)	x	-2	0
COc1cccc(OCC(=O)Nc2ccc(OC)c(OC)c2)c1	x	-3	1
C[C@H](O)C#Cc1cnc2c(c1)C(=O)N([C@@H](C)CO)C[C@@H](C)[C@H](CN(C)C(=O)CN1CCOCC1)O2	-5	x	x
CCN=c1scc(-c2cccs2)n1/N=C/c1cc(OC)ccc1O	9	-3	0
Cc1cc(C(=O)COC(=O)c2ccc(N)c([N+](=O)[O-])c2)c(C)n1Cc1ccc2c(c1)OCO2	0	0	123*
O=C(c1ccccc1F)N1C[C@@H]2[C@H](c3ccccc31)[C@@H](CO)N2Cc1ccc2c(c1)OCO2	-8	x	x
O=S(=O)(N[C@@H]1CC[C@H](CCn2cc(-c3ccccc3F)nn2)O[C@@H]1CO)c1ccc(Cl)cc1	6	x	x
O=C(C[C@@H]1C[C@H]2c3cc(NC(=O)NC4CCCCC4)ccc3O[C@H]2[C@@H](CO)O1)NCc1cccnc1	3	x	x
CO[C@H]1CN(C)C(=O)c2cc(NC(=O)C3CCCC3)ccc2OC[C@H](C)N(C)C[C@H]1C	-22	x	x
Cc1ccccc1/C=N/n1c(-c2ccccn2)n[nH]c1=S	71*	-1	-6
COc1cc(-n2ccnc2SC)c(Cl)cc1Cl	1	0	54*
COc1ccc(C2NN=C(c3ccc(C)cc3)S2)cc1 (stereo not drawn)	0	-3	41*
Cc1cccc(C(CC(=O)NCc2ccco2)c2ccccc2)c1O (stereo not drawn)	-2	0	+
C=CCNCCOCCOc1ccc(C)cc1Br	0	-1	32*
CCCc1nc2c([nH]1)c(=O)n(C)c(=O)n2C	-6	-1	-7
CNC[C@H]1Oc2ccc(NC(=O)Nc3ccc(C(F)(F)F)cc3)cc2C(=O)N([C@H](C)CO)C[C@H]1C	-9	x	x
CC(=O)Nc1ccc2nc(-c3ccccn3)[nH]c2c1	x	-1	-3
CC1=NN(c2ccccc2)C(=O)/C1=C/N(C)C	16	-2	6
CC1=C/C(=N\N=C2\NC(=O)C(CC(=O)Nc3ccccc3)S2)CC(C)(C)C1 (stereo not drawn)	3	0	1
